From ChEMBL document CHEMBL4138225, “Development of novel anti-filarial agents using carbamo(dithioperoxo)thioate derivatives” (Eur J Med Chem, 2018)
In brackets after ≈: the same amount, converted by molar mass. Activity calls are given as the source filed them. No cut-off for these calls is given here.

Experiments:
Setaria cervi [1] = assay: Induction of apoptosis in Setaria cervi oocytes at 1 to 10 ug/ml after 6 hrs by Annexin V-FITC/propidium iodide staining-based fluorescence microscopic analysis; type: functional, organism-based
Outline: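 Oocytes taken from gravid S. cervi females, cultured in RPMI-1640 with FBS and treated at 1 and 10 μg/mL. Washed, suspended in PBS (50 mM, pH 7.2), spun at 7500 rpm for 5 min, stained with Annexin V-FITC/PI. Imaged by inverted fluorescence microscope.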

Setaria cervi [2] = assay: Antifilarial activity against Setaria cervi microfilariae after 3 hrs by trypan blue exclusion assay; type: functional, organism-based
Outline: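 After treatment, the culture was mixed and 100 μL holding parasites moved into fresh medium and put back in the CO2 incubator. Viability read by trypan blue staining, dead worms blue. Viability % = live / total microfilariae.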

Setaria cervi [3] = assay: Induction of apoptosis in Setaria cervi microfilaria assessed as necrotic cells at 50 ug/ml after 6 hrs by Annexin V-FITC/propidium iodide staining-based flow cytometric analysis (reference value: 0.02%); type: functional
Setaria cervi [4] = assay: Induction of apoptosis in Setaria cervi oocytes assessed as early apoptotic cells at 50 ug/ml after 6 hrs by Annexin V-FITC/propidium iodide staining-based flow cytometric analysis (reference value: 8.19%); type: functional
Setaria cervi [5] = assay: Induction of apoptosis in Setaria cervi oocytes assessed as viable cells at 50 ug/ml after 6 hrs by Annexin V-FITC/propidium iodide staining-based flow cytometric analysis (reference value: 90.03%); type: functional
[6] = Selectivity ratio of IC50 for human WI38 cells to IC50 for Setaria cervi microfilariae; type: toxicity; conditions: read-out: Ratio IC50
Setaria cervi [7] = assay: Antifilarial activity against Setaria cervi microfilaria forms after 24 hrs by MTT assay; type: functional, organism-based
Outline: (§1)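 S. cervi mf or adults cultured in RPMI-1640 with 10% FBS, 5% CO2, 24 h with compounds dissolved in DMSO. Worms washed in PBS, ~1×10^3 put in 0.25 mg/ml MTT for 2 h at 37 °C in the dark. Formazan dissolved in DMSO, A595. Percent inhibition computed, LC50 fitted; at least four repeats, mean ± SE.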

Setaria cervi [8] = assay: Induction of apoptosis in Setaria cervi adult form assessed as increase in EGL1 protein levels after 24 hrs by Western blot analysis; type: functional, organism-based
Outline: (§2)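 Adult worms treated 24 h at 10, 50 and 100 μg/mL. Protein measured by Lowry; 100 μg run on 12.5% SDS-PAGE and blotted to PVDF. Blocked in 10% skim milk, anti-EGL-1, CED-3 or CED-9 overnight at 4 °C, then alkaline phosphatase secondary for 6 h. BCIP/NBT detection, GAPDH loading control, band densitometry.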

Setaria cervi [9] = assay: Antifilarial activity against Setaria cervi oocytes after 24 hrs by MTT assay; type: functional, organism-based
Setaria cervi [10] = assay: Induction of apoptosis in Setaria cervi microfilaria assessed as viable cells at 50 ug/ml after 6 hrs by Annexin V-FITC/propidium iodide staining-based flow cytometric analysis (reference value: 97.66%); type: functional
Setaria cervi [11] = assay: Antifilarial activity against Setaria cervi adult after 24 hrs by MTT assay; type: functional, organism-based; outline: as §1
Setaria cervi [12] = assay: Antifilarial activity against Setaria cervi microfilariae after 24 hrs by MTT assay; type: functional
Outline: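 Bovine S. cervi microfilariae incubated with compounds (DMSO-dissolved) in RPMI-1640 + 10% FBS, 5% CO2, 24 h. Worms washed in PBS; ~1×10^3 suspended in 0.3 ml MTT 0.25 mg/ml, 37 °C 2 h in dark. Formazan dissolved in DMSO, absorbance at 595 nm. Percent inhibition computed; LC50 fitted; ≥4 repeats, mean ± SE.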

Setaria cervi [13] = assay: Antifilarial activity against Setaria cervi microfilariae after 3 hrs
Setaria cervi [14] = assay: Induction of apoptosis in Setaria cervi microfilaria assessed as late apoptotic cells at 50 ug/ml after 6 hrs by Annexin V-FITC/propidium iodide staining-based flow cytometric analysis (reference value: 0.21%); type: functional
Setaria cervi [15] = assay: Antifilarial activity against Setaria cervi adult after 3 hrs by trypan blue exclusion assay; type: functional, organism-based
Setaria cervi [16] = assay: Induction of reactive oxygen species generation in Setaria cervi adult form at 1 to 10 uM by NBT assay; type: functional, organism-based
Outline: (§3)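 Treated mf or adults pelleted at 7500 rpm, washed in PBS (50 mM, pH 7.0), then incubated in 2% NBT for 2 h at 37 °C. Washed in PBS and methanol, formazan dissolved in 2M KOH/DMSO for 10–15 min at room temperature, absorbance read at 620 nm.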

Setaria cervi [17] = assay: Induction of apoptosis in Setaria cervi adult form assessed as decrease in CED9 protein levels after 24 hrs by Western blot analysis; type: functional, organism-based; outline: as §2
Setaria cervi [18] = assay: Induction of apoptosis in Setaria cervi oocytes at 1 to 5 ug/ml by acridine orange/ethidium bromide staining-based fluorescence microscopic analysis; type: functional, organism-based
Outline: (§4)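 Treated mf or oocytes stained with AO and EtBr mixed 1:1 (from […] stocks in 0.1 M PBS). Viewed under fluorescence microscope on glass slides; orange EtBr signal marks lost membrane integrity.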

Setaria cervi [19] = assay: Induction of apoptosis in Setaria cervi microfilariae at 1 to 5 ug/ml by acridine orange/ethidium bromide staining-based fluorescence microscopic analysis; type: functional, organism-based; outline: as §4
Setaria cervi [20] = assay: Induction of apoptosis in Setaria cervi oocytes assessed as late apoptotic cells at 50 ug/ml after 6 hrs by Annexin V-FITC/propidium iodide staining-based flow cytometric analysis (reference value: 0.64%); type: functional
Setaria cervi [21] = assay: Induction of apoptosis in Setaria cervi microfilaria assessed as early apoptotic cells at 50 ug/ml after 6 hrs by Annexin V-FITC/propidium iodide staining-based flow cytometric analysis (reference value: 2.11%); type: functional
Setaria cervi [22] = assay: Induction of apoptosis in Setaria cervi adult form assessed as increase in CED3 protein levels after 24 hrs by Western blot analysis; type: functional, organism-based; outline: as §2
Setaria cervi [23] = assay: Induction of reactive oxygen species generation in Setaria cervi microfilariae at 1 to 10 uM by NBT assay; type: functional, organism-based; outline: as §3
Setaria cervi [24] = assay: Induction of apoptosis in Setaria cervi oocytes assessed as necrotic cells at 50 ug/ml after 6 hrs by Annexin V-FITC/propidium iodide staining-based flow cytometric analysis (reference value: 1.14%); type: functional
Setaria cervi [25] = assay: Induction of chromatin condensation in Setaria cervi microfilariae at 5 ug/ml after 3 hrs by Hoechst 33342 staining-based […] microscopic analysis; type: functional, organism-based
Outline: (§5)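 Treated mf washed in PBS (pH 7.2), fixed in paraformaldehyde and stained 5 min with 1 mg/mL Hoechst 33342. Mounted on poly-L-lysine slides and imaged by fluorescence microscopy at […].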

Setaria cervi [26] = assay: Antifilarial activity against Setaria cervi microfilariae assessed as reduction in worm movement measured every 6 hrs up to 24 hrs by microscopy; type: functional, organism-based
Outline: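 About 1×10^5 S. cervi mf per well in RPMI-1640 with 10% FBS at 5% CO2, given a dose series. Motility checked by microscope every 6 h up to 24 h and scored 4 (highly motile) down to 0 (dead). IC50 and MIC calculated from scores; three experiments in triplicate, mean ± SE.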

WI-38 = assay: Cytotoxicity against human WI38 cells after 24 hrs by MTT assay; type: cell-based; conditions: WI-38, 24 h
Outline: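 WI-38 normal human lung fibroblasts, 2.0×10^4 per well, grown 24 h, then treated 24 h at 0–50 µg/mL. MTT 0.5 mg/mL added in phenol red-free RPMI with 5% FBS, 4 h at 37 °C, 5% CO2. Formazan dissolved in DMSO, A570.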

Setaria cervi [27] = assay: Induction of chromatin condensation in Setaria cervi microfilariae by Hoechst 33342 staining-based […] microscopic analysis; type: functional, organism-based; outline: as §5

| SMILES | Activity (Setaria cervi [2]) | Activity (Setaria cervi [7]) | Activity (Setaria cervi [9]) | Activity (Setaria cervi [11]) | Activity (Setaria cervi [12]) | LC50 (Setaria cervi [12]) | IC50 (Setaria cervi [13]) | Activity (Setaria cervi [15]) | IC50 (Setaria cervi [26]) | MIC (Setaria cervi [26]) | also measured |
| --- | --- | --- | --- | --- | --- | --- | --- | --- | --- | --- | --- |
| Cc1ccc(SSC(=S)N2CCCCC2)cc1 | Dose-dependent effect | Active | Active | Dose-dependent effect | Dose-dependent effect | 3.89 µg/mL (≈ 13.7 µM) | 0.708 µg/mL (≈ 2.5 µM) | Dose-dependent effect | 0.708 µg/mL (≈ 2.5 µM) | 0.358 µg/mL (≈ 1.26 µM) | Activity (Setaria cervi [1]): Dose-dependent effect; Activity (Setaria cervi [3]): 0.01%; Activity (Setaria cervi [4]): 13.3%; Activity (Setaria cervi [5]): 70.84%; selectivity ratio [6]: 25; Activity (Setaria cervi [8]): Dose-dependent effect; Activity (Setaria cervi [10]): 68.55%; Activity (Setaria cervi [14]): 15.82%; Activity (Setaria cervi [16]): Active; Activity (Setaria cervi [17]): Dose-dependent effect; Activity (Setaria cervi [18]): Dose-dependent effect; Activity (Setaria cervi [19]): Dose-dependent effect; Activity (Setaria cervi [20]): 11.3%; Activity (Setaria cervi [21]): 15.6%; Activity (Setaria cervi [22]): Dose-dependent effect; Activity (Setaria cervi [23]): Active; Activity (Setaria cervi [24]): 4.47%; Activity (Setaria cervi [25]): Active; IC50 (WI-38): 19.8 µg/mL (≈ 70 µM) |
| Cc1ccc(SSC(=S)N2CCOCC2)cc1 | – | – | – | – | – | 79.6 µg/mL (≈ 279 µM) | – | – | 19.9 µg/mL (≈ 69.7 µM) | 6.63 µg/mL (≈ 23.2 µM) | – |
| COc1ccc(SSC(=S)N2CCC(Cc3ccccc3)CC2)cc1 | – | – | – | – | – | 248 µg/mL (≈ 638 µM) | – | – | 62.1 µg/mL (≈ 159 µM) | 20.7 µg/mL (≈ 53.1 µM) | – |
| S=C(SSc1cccc2ccccc12)N1CCCC1 | – | – | – | – | – | 90.3 µg/mL (≈ 296 µM) | – | – | 22.6 µg/mL (≈ 73.9 µM) | 7.52 µg/mL (≈ 24.6 µM) | – |
| S=C(SSc1ncccn1)N1CCCCC1 | Dose-dependent effect | Active | Active | Dose-dependent effect | Dose-dependent effect | 5.1 µg/mL (≈ 18.8 µM) | 4.75 µg/mL (≈ 17.5 µM) | Dose-dependent effect | 4.75 µg/mL (≈ 17.5 µM) | 2.39 µg/mL (≈ 8.81 µM) | selectivity ratio [6]: 5; Activity (Setaria cervi [27]): Active; Activity (Setaria cervi [23]): Active; IC50 (WI-38): 10.6 µg/mL (≈ 39.1 µM) |
| COc1ccc(SSC(=S)N2CCCCC2)cc1 | Dose-dependent effect | Active | Active | Dose-dependent effect | Dose-dependent effect | 6.94 µg/mL (≈ 23.2 µM) | 4.61 µg/mL (≈ 15.4 µM) | Dose-dependent effect | 4.61 µg/mL (≈ 15.4 µM) | 2.3 µg/mL (≈ 7.68 µM) | Activity (Setaria cervi [27]): Active |
| S=C(SSc1cccc2ccccc12)N1CCc2ccccc2C1 | – | – | – | – | – | 131 µg/mL (≈ 356 µM) | – | – | 32.7 µg/mL (≈ 89 µM) | 10.9 µg/mL (≈ 29.7 µM) | – |
| S=C(SSc1ncccn1)N1CCc2ccccc2C1 | – | – | – | – | – | 124 µg/mL (≈ 389 µM) | – | – | 31.1 µg/mL (≈ 97.3 µM) | 10.4 µg/mL (≈ 32.4 µM) | – |
| S=C(SSc1cccc2ccccc12)N1CCCCC1 | Dose-dependent effect | Active | Active | Dose-dependent effect | Dose-dependent effect | 6.49 µg/mL (≈ 20.3 µM) | 2.15 µg/mL (≈ 6.73 µM) | Dose-dependent effect | 2.15 µg/mL (≈ 6.73 µM) | 0.583 µg/mL (≈ 1.82 µM) | Activity (Setaria cervi [27]): Active; Activity (Setaria cervi [23]): Active |
| S=C(SSc1ccccn1)N1CCC(Cc2ccccc2)CC1 | – | – | – | – | – | 237 µg/mL (≈ 656 µM) | – | – | 59.1 µg/mL (≈ 164 µM) | 19.7 µg/mL (≈ 54.7 µM) | – |
| S=C(SSc1ccccn1)N1CCOCC1 | – | – | – | – | – | 191 µg/mL (≈ 700 µM) | – | – | 47.7 µg/mL (≈ 175 µM) | 15.9 µg/mL (≈ 58.3 µM) | – |
| S=C(SSc1cccc2ccccc12)N1CCC(Cc2ccccc2)CC1 | – | – | – | – | – | 243 µg/mL (≈ 593 µM) | – | – | 60.7 µg/mL (≈ 148 µM) | 20.2 µg/mL (≈ 49.4 µM) | – |
